Experimental data gathered from unrelated publications.
Lines come from different studies, so protocols differ.

| Compound | test | test system | conditions | measurement | value |
| --- | --- | --- | --- | --- | --- |
| CCn1cc(C)c2c([C@H](N)c3ccc(C(F)(F)F)nc3)n(C)nc2c1=O | metabolic stability | male Sprague-Dawley rat, hepatocytes | 0.5 µM, pH 7.4 | hepatocyte CLint | 1.9 µL/min/10⁶ cells |
| O=c1ccc2ccc(O)cc2o1 | metabolic stability | Sprague-Dawley rat, hepatocytes | 1 µM | hepatocyte CLint | 61 µL/min/10⁶ cells |
| O=C(O)Cc1ccccc1Nc1c(Cl)cccc1Cl | metabolic stability | Sprague-Dawley rat, hepatocytes | 0.5 µM, pH 7.4 | hepatocyte CLint | 66 µL/min/10⁶ cells |
| CC(/C=C/C=C(\C)C(=O)O)=C\C=C\C=C(C)\C=C\C=C(/C)C(=O)O | shake flask | PBS | 2 h, pH 7.4 | logD | 0.7 |
| Cc1ccc(Cn2cc(C(=O)NN)c(=O)c3cc(Oc4ccccc4)ccc32)cc1 | shake flask | PBS | 2 h, pH 7.4 | logD | 2 |
| Cc1c(C(=O)O)ccc2c3n(nc12)[C@@H]1[C@H](C3)N(CC2CC2)[C@@]2(C(=O)Nc3cc(Cl)ccc32)[C@H]1c1cccc(Cl)c1F |  | bovine, serum |  | fraction unbound | 0.045 |
| O=c1ccc2ccc(O)cc2o1 | metabolic stability | rat, liver microsomes |  | scaled CLint | 1030 mL/min/kg |
| Cc1c(N(C)C)ccc2cc(C(=O)NS(=O)(=O)c3ccccc3-c3ccccc3)oc12 |  |  | pH 7.5 | logD | 2.1 |
| O=C1CC[C@H](N2Cc3cc(N4CCN(CC5CCN(c6ccc([C@@H]7c8ccc(O)cc8CC[C@@H]7c7ccccc7)cc6)CC5)CC4)ccc3C2=O)C(=O)N1 | metabolic stability | Sprague-Dawley rat, hepatocytes | 1 µM | hepatocyte CLint | 8.4 µL/min/10⁶ cells |
| COc1cc2nc3n(c(=O)c2cc1Cl)CC[C@@H]1[C@@H]3CCCN1CC1COC1 | shake flask | aqueous buffer | 1 h, pH 7.4 | logD | 2.3 |
| CCn1ccc2c([C@](O)(c3cnc(C(F)(F)F)c(Cl)c3)C3CC3)n(C)nc2c1=O | metabolic stability | male Sprague-Dawley rat, hepatocytes | 0.5 µM, pH 7.4 | hepatocyte CLint | 3.3 µL/min/10⁶ cells |
| C=C(F)C(=O)N1CCN(c2nc(OC[C@@H]3CCCN3C)nc3c2CCN(c2cccc4cccc(Cl)c24)C3)C[C@@H]1CC#N | potentiometric |  | pH 7.4 | logD | 3.6 |
| C[C@H]1Oc2cc(cnc2N)-c2c(nn(C)c2C#N)CN(C)C(=O)c2ccc(F)cc21 |  | bovine, serum |  | fraction unbound | 0.98 |
| CCOc1ccc2ccc(=O)oc2c1 | metabolic stability | male Sprague-Dawley rat, hepatocytes | 1 µM | hepatocyte CLint | 52.8 µL/min/10⁶ cells |
| COCCc1ccc(OCC(O)CNC(C)C)cc1 (stereo not drawn) | metabolic stability | Sprague-Dawley rat, hepatocytes | 0.5 µM, pH 7.4 | hepatocyte CLint | 35 µL/min/10⁶ cells |
